Source: PubChem
ZTA DNA inh: ZTA (EBV) inhibition in EBNA-1 counter-screen. inhibition, % at 11 µM. P03206. 0.15% of 320,000 active. ZTA-DNA binding, fluorescence polarization; in the data active = inhibition above about 33%
Target sequence (P03206 whole entry, looked up): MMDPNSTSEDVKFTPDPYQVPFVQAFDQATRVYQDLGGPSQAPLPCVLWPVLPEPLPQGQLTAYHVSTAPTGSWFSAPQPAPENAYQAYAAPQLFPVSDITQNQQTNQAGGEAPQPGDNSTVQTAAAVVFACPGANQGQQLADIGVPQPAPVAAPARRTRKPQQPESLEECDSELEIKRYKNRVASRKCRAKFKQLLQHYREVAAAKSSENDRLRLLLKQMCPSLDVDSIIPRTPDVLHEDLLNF
Apaf-1 inh: inhibitors of human Apaf-1 apoptosome, primary screen, biochemical, DEVD-Rh110 fluorescence, uHTS. 0.71% of 330,000 active. reconstituted apoptosome caspase-3 activity. AID 489030, 2010. inhibition, % at 20 µM; active = inhibition of at least 40% at 20 µM;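 note: plate controls were DMSO wells for no effect and DEVD-CHO caspase inhibitor wells for full effect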
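Medium: Hepes buffer, pH 7.5 / System: biochemical Apaf-1 apoptosome reconstitution / Measured by: Rh110 fluorescence, excitation 480 nm, emission 540 nm / Times: compound with Apaf-1, dATP, procaspase-3 30 min, then 50 min reaction, room temperature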
PfGluPho inh: PfG6PD enzyme inhibitors, primary screen, biochemical, fluorescence intensity, uHTS | AID 504690, 2011 | inhibition, % at 20 µM | PfGluPho enzyme, NADPH resazurin-diaphorase fluorescence | 0.78% of 350,000 active;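 active = inhibition reaching at least a set limit at 20 µM in the primary screen, cut at about 59% in these data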;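 note: 0% = DMSO wells with substrate and 100% = DMSO wells lacking glucose-6-phosphate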
PfM18AAP inh: PfM18AAP inhibitors, malaria aminopeptidase, primary screen, biochemical, QFRET, recombinant enzyme | M18 aspartyl aminopeptidase (Plasmodium falciparum 3D7) | H-Glu-NHMec fluorogenic cleavage | inhibition, % at 7.35 µM | 1.2% of 290,000 active;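 active = inhibition above the campaign mean inhibition over all tested compounds plus 3 SD, cut at about 28% in these data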;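 note: 0% = plate median of test compound wells and 100% = 2 mM ZnCl2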
EBNA-1 inh: EBNA-1 DNA-binding inhibitors, primary screen, biochemical, fluorescence polarization; inhibition, % at 14.8 µM; 0.34% of 300,000 active; AID 1950, 2009; in the data active = inhibition above about 28%
UBC13 polyUb: UBC13 polyubiquitin chain formation inhibitors, primary screen, biochemical, TR-FRET, uHTS; Ubiquitin-conjugating enzyme E2 N (Homo sapiens), P61088; AID 485273, 2010; 0.47% of 330,000 active; inhibition, % at 20 µM; in the data active = inhibition above about 45%, passing the limit was not always enough
Target sequence (P61088 whole entry, looked up): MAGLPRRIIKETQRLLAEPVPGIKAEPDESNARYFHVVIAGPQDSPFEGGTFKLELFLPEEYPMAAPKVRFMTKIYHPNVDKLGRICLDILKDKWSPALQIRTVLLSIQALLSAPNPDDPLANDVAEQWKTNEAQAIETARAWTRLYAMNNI
Zta DNA confirm: EBV Zta binding to ZRE DNA, inhibitors, confirmation, biochemical, fluorescence polarization, triplicate | shares compounds with ZTA DNA inh | 30% of 320 active | inhibition, % at 11.1 µM;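 active = mean inhibition across triplicate runs above the hit threshold derived for the original primary screen, cut at about 33% in these data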;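 note: 0% = Zta with DMSO and 100% = wells lacking Zta protein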
EBNA-1 counter: EBNA-1 DNA-binding inhibition, counter-screen for ZTA inhibitor project, biochemical, fluorescence polarization. inhibition, % at 14.8 µM. AID 2362, 2010. shares compounds with ZTA DNA inh. 320 tested, under 10 active
Casp3 counter: CASP3 inhibitor validation, counterassay for project on UBE2N polyubiquitination blockers, biochemical, one dose; shares compounds with UBC13 polyUb; Recombinant caspase-3, Caspase-Glo 3/7 luminescence, 60 min; inhibition, % at 20 µM; 4% of 1,400 active;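 active = mean inhibition across replicates above about 26%, limit read from the data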;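 note: plate controls were DMSO with caspase-3 for no effect and DMSO wells lacking enzyme for full effect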
Target sequence (P42574 whole entry, looked up): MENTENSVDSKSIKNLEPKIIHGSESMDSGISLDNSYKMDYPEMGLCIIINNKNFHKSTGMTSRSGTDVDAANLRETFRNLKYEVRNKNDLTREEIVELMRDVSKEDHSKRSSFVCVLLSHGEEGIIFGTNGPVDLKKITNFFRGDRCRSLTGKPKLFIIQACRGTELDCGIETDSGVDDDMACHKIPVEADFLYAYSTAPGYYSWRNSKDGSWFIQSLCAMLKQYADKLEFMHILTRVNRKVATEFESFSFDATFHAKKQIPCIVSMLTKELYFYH
UBC13 confirm: UBC13 polyubiquitination inhibitors, single-point retest, confirmation, biochemical, TR-FRET, single concentration | shares compounds with UBC13 polyUb | inhibition, % at 10 µM | 68% of 1,400 active | AID 488859, 2010; in the data active = inhibition above about 45%
Apaf-1 inh conf2: Apaf-1 inhibitors, single-dose retest, confirmation, biochemical, fluorescence, DEVD-Rh110, 20 µM; shares compounds with Apaf-1 inh; reconstituted apoptosome, caspase-3 DEVD-Rh110 fluorescence; inhibition, % at 20 µM; 25% of 1,800 active; AID 504614, 2011;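 active = mean inhibition of at least 40% at 20 µM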;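 note: plate controls were DMSO wells for no effect and DEVD-CHO caspase inhibitor control wells for full effect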
Rh110 interf inh: Rh110 fluorescence interference by putative Apaf-1 inhibitors, confirmation, artefact control for Apaf-1 inhibitor project, biochemical, 20 µM. shares compounds with Apaf-1 inh. quenched caspase reaction. activation (fluorescence interference), % at 20 µM. 1,800 tested, under 10 active;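 active = signal rise of 40% or more at 20 µM, treated as a fluorescence artifact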
Apaf1 inh interf: fluorescence interference of Apaf-1 inhibitor hits, dose response, artefact control for Apaf-1 inhibitor project; shares compounds with Apaf-1 inh; fluorescence interference counterscreen, Apaf-1 assay format; IC50, µM; 460 tested, under 10 active
Numbers without * were called inactive; x = no result shown; + = active, no number. In the library only some 2.9% were active in any assay of this set; here they are far more common. Unless noted, the rule behind the calls is not given here.

SMILES | ZTA DNA inh | Apaf-1 inh | PfGluPho inh | PfM18AAP inh | EBNA-1 inh | UBC13 polyUb | Zta DNA confirm | EBNA-1 counter | Apaf-1 inh conf2 | Rh110 interf inh | others
CC1=[N+](C)c2ccc3ccccc3c2C1(C)C | + | 41.9* | 43.7 | -5.8 | 1.2 | -42.6 | 69.0* | 18.2 | 16.2 | 1.0
CCOc1ccc2nc(N3CCOCC3)nc(C)c2c1 | 15.4 | 0.4 | 5.6 | 1.2 | 3.3 | 6.1 | x | x | x | x
Cc1ccc(S(=O)(=O)Nc2cccc(C(=O)NCc3cccnc3)c2)cc1F | -15.1 | 1.3 | -31.7 | x | -4.8 | 4.6 | x | x | x | x
CCC[C@@H](CN1CCC[C@H]1CN1C(N)=NC[C@@H]1Cc1ccccc1)N1C[C@@H](Cc2ccccc2)N(CCCC2CCCC2)C1=N | x | 70.1* | 10.7 | x | x | 64.6* | x | x | 12.9 | 4.0 | Casp3 counter=-4.0;UBC13 confirm=58.4*
NC1=NC[C@H](Cc2ccc(O)cc2)N1CCC12CC3CC(CC(C3)C1)C2 | -5.4 | 49.4* | 3.7 | x | -1.8 | 77.6* | x | x | 12.0 | 4.8 | Casp3 counter=2.1;UBC13 confirm=58.0*
CC1(C2CC2)NC(=O)N(CC(=O)Nc2ccccc2-c2ccccc2)C1=O (stereo unspecified) | 5.6 | 1.7 | -12.8 | -2.2 | 14.6 | 1.3 | x | x | x | x
C#CCOCCOCCOCCNc1nc(N2CCN(C(=O)CCCCCCCCCCNC(=O)[C@H](CCCCN)n3cc(C)nn3)CC2)nc(N2CCN(C(=O)CCCCCCCCCCNC(=O)[C@H](CCCN=C(N)N)n3cc(C[C@@H](C)CC)nn3)CC2)n1 | 51.1* | 74.5* | 60.4* | x | -1.6 | 122.6* | 47.4* | -2.6 | 57.0* | 4.0 | Casp3 counter=-3.2;UBC13 confirm=127.3*;Apaf1 inh interf=>100
O=C(OCc1ccc(F)cc1)c1cc(S(=O)(=O)N2CCCCC2)ccc1N1CCOCC1 | 5.4 | 28.3 | 17.0 | x | 14.0 | 7.2 | x | x | x | x
CC(C)N(C(=O)Nc1ccc2nsnc2c1)C(C)C | 73.5* | 97.5* | 55.0 | 16.1 | -9.9 | -37.9 | 8.9 | 4.7 | 95.6* | 0.2 | Apaf1 inh interf=>100
CCC(CO)Oc1cc(NCc2ccc(C)c(C)c2)c2ncn(C(C)C)c2c1 (stereo unspecified) | x | 34.4 | 22.8 | x | x | 14.8 | x | x | x | x
C#CCOCCOCCOCCNc1nc(N2CCN(C(=O)CCCCCCCCCCNC(=O)[C@@H](CCSC)n3cc(CCO)nn3)CC2)nc(N2CCN(C(=O)CCCCCCCCCCNC(=O)[C@H](CO)n3cc(CCCCCN)nn3)CC2)n1 | 4.0 | 71.1* | 52.1 | x | -6.3 | 117.6* | x | x | 40.2* | 2.2 | Casp3 counter=-2.8;UBC13 confirm=122.7*;Apaf1 inh interf=>100
CCN(CC)CCOC(=O)c1ccc(N/C=C(/C#N)c2nc(-c3ccc(OC)c(OC)c3)cs2)cc1 | 73.7* | 55.3* | 54.3 | 4.4 | 2.0 | 117.2* | 50.8* | 19.5 | 67.3* | 11.9 | Casp3 counter=-2.2;UBC13 confirm=137.9*;Apaf1 inh interf=>100
NC(=S)Nc1ccc(S(=O)(=O)c2ccc(NC(N)=S)cc2)cc1 | 1.9 | -2.2 | -23.1 | 4.3 | 10.9 | 6.2 | x | x | x | x
CC1(C(=O)CSc2nc3ccccc3[nH]2)CCC(=O)O1 (stereo unspecified) | 6.4 | 0.9 | -8.2 | -0.7 | -2.1 | -5.6 | x | x | x | x
C/C(=N\Nc1ccc(C(=O)O)cc1)c1ccc(-n2ccnc2)cc1 | 7.8 | -2.9 | 9.8 | 17.0 | -2.5 | -6.2 | x | x | x | x
CCOc1ccc(C(=O)NCC(=O)NCC(c2ccccc2OC)N2CCCC2)cc1 (stereo unspecified) | -9.9 | 24.2 | -7.2 | x | -9.1 | 5.8 | x | x | x | x
C#CCOCCOCCOCCNc1nc(N2CCN(C(=O)CCCCCCCCCCNC(=O)[C@H](CCCCN)n3cc(C)nn3)CC2)nc(N2CCN(C(=O)CCCCCCCCCCNC(=O)[C@@H]([C@H](C)O)n3cc(C)nn3)CC2)n1 | 39.9* | 54.4* | 23.0 | x | 11.9 | 116.7* | 3.2 | 1.9 | x | x | Casp3 counter=-1.2;UBC13 confirm=110.9*
CCn1c(=N)n(CC(=O)c2ccc(Cl)c(Cl)c2)c2ccccc21 | 1.2 | 21.5 | 51.8 | 2.4 | -9.4 | 10.4 | x | x | x | x
CCCn1c(NC(=O)c2ccc(C)cc2)nc2ccccc21 | 25.9 | 24.7 | 18.6 | -7.4 | 2.4 | 14.0 | x | x | x | x
CCN(CC)CCOC(=O)c1ccc(N/C=C(/C#N)c2nc(-c3cccc(OC)c3)cs2)cc1 | 39.7* | 55.4* | 3.8 | 4.5 | -2.3 | 98.6* | 3.5 | -12.8 | 7.1 | 2.6 | Casp3 counter=0.0;UBC13 confirm=-2.3
CC(C)CNC(=O)COc1cccc(C(=O)NCc2ccccc2)c1 | -33.0 | -7.3 | -15.0 | 4.0 | 3.4 | 0.4 | x | x | x | x
C#CCOCCOCCOCCNc1nc(N2CCN(C(=O)[C@H](CCCN=C(N)N)n3cc(C(N)[C@@H](C)CC)nn3)CC2)nc(N2CCN(C(=O)[C@H](CCCCN)n3cc([C@@H](N)CC(N)=O)nn3)CC2)n1 (stereo partly specified) | x | 6.4 | 2.5 | x | x | 50.4* | x | x | x | x | Casp3 counter=-4.9;UBC13 confirm=44.4
Cc1ccc(NC(=O)CSc2nnc(CNC(=O)c3cccs3)o2)c(C)c1 | 11.6 | -16.3 | -11.1 | -1.7 | 7.1 | -5.8 | x | x | x | x
CC1(C)Cc2c(sc(NC(=O)COc3cccc4ccccc34)c2C#N)C(C)(C)N1 | 48.2* | 46.5* | 2.8 | -5.2 | 5.3 | 20.7 | 51.3* | -4.9 | 39.2 | -3.0
